Experiments:
[1] = molecular target: T1, DNA topoisomerase 1 (Homo sapiens) (UniProt P11387); assay: The activity was examined against DNA topoisomerase I mediated DNA cleavage using 3''-End-labelled 161 BP plasmid DNA; + indicates between 20 and 50% of the activity 0f 1 uM camptothecin
T1 sequence (whole entry): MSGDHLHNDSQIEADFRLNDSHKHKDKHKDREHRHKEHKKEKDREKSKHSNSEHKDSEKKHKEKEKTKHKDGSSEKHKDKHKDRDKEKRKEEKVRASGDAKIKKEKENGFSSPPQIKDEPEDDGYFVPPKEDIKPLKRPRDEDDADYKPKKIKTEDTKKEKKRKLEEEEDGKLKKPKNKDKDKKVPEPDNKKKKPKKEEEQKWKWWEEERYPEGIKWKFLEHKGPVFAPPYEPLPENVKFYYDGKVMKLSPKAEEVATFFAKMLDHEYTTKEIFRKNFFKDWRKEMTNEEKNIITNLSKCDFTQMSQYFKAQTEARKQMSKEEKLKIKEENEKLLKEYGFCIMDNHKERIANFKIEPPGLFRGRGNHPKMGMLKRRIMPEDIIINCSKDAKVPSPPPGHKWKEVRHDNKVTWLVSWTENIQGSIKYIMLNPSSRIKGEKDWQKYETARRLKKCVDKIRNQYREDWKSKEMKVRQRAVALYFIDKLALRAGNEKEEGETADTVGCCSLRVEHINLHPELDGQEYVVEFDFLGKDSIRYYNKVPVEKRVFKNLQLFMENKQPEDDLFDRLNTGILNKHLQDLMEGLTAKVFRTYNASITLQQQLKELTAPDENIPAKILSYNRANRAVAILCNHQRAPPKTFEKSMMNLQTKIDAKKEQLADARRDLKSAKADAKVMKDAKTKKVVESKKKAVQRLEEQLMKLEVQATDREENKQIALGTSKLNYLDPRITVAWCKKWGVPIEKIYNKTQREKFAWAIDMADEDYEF
Summary of the method: (§1)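 A 161 bp PvuII–HindIII fragment of pBluescript SK(–) was 3'-end-labeled at the HindIII site with [α-32P]dCTP by Klenow fill-in. About 50 000 dpm per reaction was incubated with top1 and drug (0.1–300 μM) at 30 °C for 30 min, then stopped with 0.5% SDS (final). Products were run on 16% polyacrylamide/7 M urea gels at 51 °C and imaged by phosphorimager.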

[2] = test system: DU-145; assay: Cytotoxicity against prostate DU-145 human cancer cell line.; assay type: functional
Summary of the method: (§2)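 GI50 = concentration giving 50% growth inhibition, from a screen of about 55 human cancer cell lines over a 10^-8 to 10^-4 M test range. Values come from two determinations where a population standard deviation is shown, otherwise from single determinations.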

[3] = test system: HCT-116; assay: Cytotoxicity against colon HCT116 human cancer cell line.; assay type: functional; summary of the method: as §2
[4] = test system: HOP-62; assay: Cytotoxicity against lung HOP-62 human cancer cell line.; assay type: functional; summary of the method: as §2
[5] = test system: OVCAR-3; assay: Cytotoxicity against ovarian OVCAR-3 human cancer cell line.; assay type: functional; summary of the method: as §2
[6] = test system: MDA-MB-435; assay: In vitro cytotoxicity against MDA-MB-435 (Human breast cancer) cell line.; assay type: functional; summary of the method: as §2
[7] = test system: UACC-62; assay: In vitro cytotoxicity against UACC-62 (Human melanoma) cell line.; assay type: functional; summary of the method: as §2
[8] = test system: SF-539; assay: Compound was tested for its cytotoxicity against CNS SF-539 cell line; assay type: functional; conditions: Homo sapiens; summary of the method: as §2
[9] = test system: SN12C; assay: In vitro cytotoxicity against SN12C (Human renal cancer) cell line.; assay type: functional; summary of the method: as §2
[10] = molecular target: T1, DNA topoisomerase 1 (Homo sapiens); assay: The activity was examined against DNA topoisomerase I mediated DNA cleavage using 3'-End-labelled 161 BP plasmid DNA. 0 indicates inactive; summary of the method: as §1
[11] = test system: SF-539; assay: Compound was tested for its cytotoxicity against CNS SF-539 Human cancer cell line
[12] = test system: DU-145; assay: Compound was tested for its cytotoxicity against prostate DU-145 Human cancer cell line; assay type: functional; summary of the method: as §2
[13] = molecular target: T1, DNA topoisomerase 1 (Homo sapiens); assay: The activity was examined against DNA topoisomerase I mediated DNA cleavage using 3'-End-labelled 161 BP plasmid DNA; 0 indicates inactive; summary of the method: as §1
[14] = test system: SF-539; assay: Compound was tested for its cytotoxicity against CNS SF-539 Human cancer cell line; assay type: functional; summary of the method: as §2

For O=C1c2ccccc2-c2c1c1ccccc1c(=O)n2CCCCO, the Top1 cleavage activity [1] was 20-50% of the activity 0f 1 uM camptothecin, the GI50 [2] was greater than 100 µM and the GI50 [3] was 3.2 µM. It also gave a GI50 [4] of 13 µM, a GI50 [5] of 74 µM and a GI50 [6] greater than 100 µM. It also gave a GI50 [7] of 4.4 µM, a GI50 [8] of 4.6 µM and a GI50 [9] of 7.4 µM.

COc1cc2c(c(OC)c1OC)C(=O)c1c-2n(C)c(=O)c2ccccc12 gave a Top1 cleavage activity [10] of 0, a GI50 [11] greater than 100 µM and a GI50 [2] greater than 100 µM. It also gave a GI50 [4] of 24 µM, a GI50 [5] greater than 100 µM and a GI50 [9] greater than 100 µM.

Cn1c2c(c3ccccc3c1=O)C(=O)c1cc(OCc3ccccc3)c(OCc3ccccc3)cc1-2 gave a GI50 [3] greater than 100 µM, a GI50 [4] of 72 µM and a GI50 [12] greater than 100 µM. It also gave a GI50 [5] greater than 100 µM, a Top1 cleavage activity [13] of 0 and a GI50 [6] greater than 100 µM. It also gave a GI50 [7] of 93 µM, a GI50 [9] of 88 µM and a GI50 [14] greater than 100 µM.
